# Reference: ChEMBL document CHEMBL2401735, “Synthesis and cytotoxicity of novel (thiazol-2-yl)hydrazine derivatives as promising anti-Candida agents” (Eur J Med Chem, 2013)
# Test system: Nakaseomyces glabratus
# Assay: Anticandida activity against Candida glabrata clinical isolate assessed as growth inhibition after 24 hrs by broth microdilution method
# Format: functional
# Details: not given
# Method in brief: (§1)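 Clinical Candida isolates subcultured for purity and optimal growth before testing; compounds dissolved in DMSO. Broth microdilution per NCCLS in Sabouraud dextrose broth, serial dilutions, inoculum about 10³/mL, with growth control and medium-only control; 24 h incubation at 37 °C. MIC is the lowest concentration giving complete visible inhibition.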
row,Compound,MIC
1,CCCCCC/C(C)=N/Nc1nc(-c2ccc(OC)cc2OC)cs1,64 mg/L
2,CCCC/C(CC)=N/Nc1nc(-c2ccc(OC)cc2OC)cs1,128 mg/L
3,CC/C(C)=N/Nc1nc(-c2ccc(Cl)cc2Cl)cs1,4 mg/L
4,CCCCCC/C(C)=N/Nc1nc(-c2ccc(Cl)cc2Cl)cs1,4 mg/L
5,COc1ccc(-c2csc(N/N=C3/C=CC(C)(C)CC3)n2)cc1,32 mg/L

# Test system: Enterobacter sp.
# Assay: Antibacterial activity against Enterobacter spp. assessed as growth inhibition after 18 to 22 hrs by broth microdilution method
# Format: functional
# Details: not given
# Method in brief: (§2)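 Bacterial isolates subcultured for purity, identified conventionally. Broth microdilution per NCCLS in Mueller-Hinton II broth; plates with growth control (no compound) and medium-only control, incubated 18-22 h at 35 °C. MIC taken as lowest concentration giving complete growth inhibition by unaided eye.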
row,Compound,MIC
1,CCCCCC/C(C)=N/Nc1nc(-c2ccc(OC)cc2OC)cs1,> 256 mg/L
2,CCCC/C(CC)=N/Nc1nc(-c2ccc(OC)cc2OC)cs1,> 256 mg/L
3,CC/C(C)=N/Nc1nc(-c2ccc(Cl)cc2Cl)cs1,> 256 mg/L
4,CCCCCC/C(C)=N/Nc1nc(-c2ccc(Cl)cc2Cl)cs1,> 256 mg/L
5,COc1ccc(-c2csc(N/N=C3/C=CC(C)(C)CC3)n2)cc1,> 256 mg/L

# Test system: [Candida] sake
# Assay: Anticandida activity against Candida sake clinical isolate assessed as growth inhibition after 24 hrs by broth microdilution method
# Format: functional
# Details: Fermentozyma sake
# Method in brief: as §1
row,Compound,MIC
1,CCCCCC/C(C)=N/Nc1nc(-c2ccc(OC)cc2OC)cs1,256 mg/L
2,CCCC/C(CC)=N/Nc1nc(-c2ccc(OC)cc2OC)cs1,256 mg/L
3,CC/C(C)=N/Nc1nc(-c2ccc(Cl)cc2Cl)cs1,8 mg/L
4,CCCCCC/C(C)=N/Nc1nc(-c2ccc(Cl)cc2Cl)cs1,32 mg/L
5,COc1ccc(-c2csc(N/N=C3/C=CC(C)(C)CC3)n2)cc1,256 mg/L

# Test system: Candida parapsilosis
# Assay: Anticandida activity against Candida parapsilosis clinical isolate assessed as growth inhibition after 24 hrs by broth microdilution method
# Format: functional
# Details: Lodderomyces parapsilosis
# Method in brief: as §1
row,Compound,MIC
1,CCCCCC/C(C)=N/Nc1nc(-c2ccc(OC)cc2OC)cs1,256 mg/L
2,CCCC/C(CC)=N/Nc1nc(-c2ccc(OC)cc2OC)cs1,256 mg/L
3,CC/C(C)=N/Nc1nc(-c2ccc(Cl)cc2Cl)cs1,8 mg/L
4,CCCCCC/C(C)=N/Nc1nc(-c2ccc(Cl)cc2Cl)cs1,32 mg/L
5,COc1ccc(-c2csc(N/N=C3/C=CC(C)(C)CC3)n2)cc1,64 mg/L

# Test system: Escherichia coli
# Assay: Antibacterial activity against Escherichia coli assessed as growth inhibition after 18 to 22 hrs by broth microdilution method
# Format: functional
# Details: not given
# Method in brief: as §2
row,Compound,MIC
1,CCCCCC/C(C)=N/Nc1nc(-c2ccc(OC)cc2OC)cs1,> 256 mg/L
2,CCCC/C(CC)=N/Nc1nc(-c2ccc(OC)cc2OC)cs1,> 256 mg/L
3,CC/C(C)=N/Nc1nc(-c2ccc(Cl)cc2Cl)cs1,> 256 mg/L
4,CCCCCC/C(C)=N/Nc1nc(-c2ccc(Cl)cc2Cl)cs1,> 256 mg/L
5,COc1ccc(-c2csc(N/N=C3/C=CC(C)(C)CC3)n2)cc1,> 256 mg/L

# Test system: Candida albicans
# Assay: Anticandida activity against Candida albicans clinical isolate assessed as growth inhibition after 24 hrs by broth microdilution method
# Format: functional
# Details: not given
# Method in brief: as §1
row,Compound,MIC
1,CCCCCC/C(C)=N/Nc1nc(-c2ccc(OC)cc2OC)cs1,64 mg/L
2,CCCC/C(CC)=N/Nc1nc(-c2ccc(OC)cc2OC)cs1,128 mg/L
3,CC/C(C)=N/Nc1nc(-c2ccc(Cl)cc2Cl)cs1,2 mg/L
4,CCCCCC/C(C)=N/Nc1nc(-c2ccc(Cl)cc2Cl)cs1,2 mg/L
5,COc1ccc(-c2csc(N/N=C3/C=CC(C)(C)CC3)n2)cc1,8 mg/L

# Test system: Pichia kudriavzevii
# Assay: Anticandida activity against Candida krusei clinical isolate assessed as growth inhibition after 24 hrs by broth microdilution method
# Format: functional
# Details: not given
# Method in brief: as §1
row,Compound,MIC
1,CCCCCC/C(C)=N/Nc1nc(-c2ccc(OC)cc2OC)cs1,256 mg/L
2,CCCC/C(CC)=N/Nc1nc(-c2ccc(OC)cc2OC)cs1,256 mg/L
3,CC/C(C)=N/Nc1nc(-c2ccc(Cl)cc2Cl)cs1,8 mg/L
4,CCCCCC/C(C)=N/Nc1nc(-c2ccc(Cl)cc2Cl)cs1,4 mg/L
5,COc1ccc(-c2csc(N/N=C3/C=CC(C)(C)CC3)n2)cc1,256 mg/L

# Test system: Staphylococcus aureus
# Assay: Antibacterial activity against Staphylococcus aureus assessed as growth inhibition after 18 to 22 hrs by broth microdilution method
# Format: functional
# Details: not given
# Method in brief: as §2
row,Compound,MIC
1,CCCCCC/C(C)=N/Nc1nc(-c2ccc(OC)cc2OC)cs1,> 256 mg/L
2,CCCC/C(CC)=N/Nc1nc(-c2ccc(OC)cc2OC)cs1,> 256 mg/L
3,CC/C(C)=N/Nc1nc(-c2ccc(Cl)cc2Cl)cs1,> 256 mg/L
4,CCCCCC/C(C)=N/Nc1nc(-c2ccc(Cl)cc2Cl)cs1,> 256 mg/L
5,COc1ccc(-c2csc(N/N=C3/C=CC(C)(C)CC3)n2)cc1,> 256 mg/L

# Test system: Proteus mirabilis
# Assay: Antibacterial activity against Proteus mirabilis assessed as growth inhibition after 18 to 22 hrs by broth microdilution method
# Format: functional
# Details: not given
# Method in brief: as §2
row,Compound,MIC
1,CCCCCC/C(C)=N/Nc1nc(-c2ccc(OC)cc2OC)cs1,> 256 mg/L
2,CCCC/C(CC)=N/Nc1nc(-c2ccc(OC)cc2OC)cs1,> 256 mg/L
3,CC/C(C)=N/Nc1nc(-c2ccc(Cl)cc2Cl)cs1,> 256 mg/L
4,CCCCCC/C(C)=N/Nc1nc(-c2ccc(Cl)cc2Cl)cs1,> 256 mg/L
5,COc1ccc(-c2csc(N/N=C3/C=CC(C)(C)CC3)n2)cc1,> 256 mg/L

# Test system: Candida tropicalis
# Assay: Anticandida activity against Candida tropicalis clinical isolate assessed as growth inhibition after 24 hrs by broth microdilution method
# Format: functional
# Details: not given
# Method in brief: as §1
row,Compound,MIC
1,CCCCCC/C(C)=N/Nc1nc(-c2ccc(OC)cc2OC)cs1,256 mg/L
2,CCCC/C(CC)=N/Nc1nc(-c2ccc(OC)cc2OC)cs1,256 mg/L
3,CC/C(C)=N/Nc1nc(-c2ccc(Cl)cc2Cl)cs1,4 mg/L
4,CCCCCC/C(C)=N/Nc1nc(-c2ccc(Cl)cc2Cl)cs1,4 mg/L
5,COc1ccc(-c2csc(N/N=C3/C=CC(C)(C)CC3)n2)cc1,256 mg/L

# Test system: Klebsiella oxytoca
# Assay: Antibacterial activity against Klebsiella oxytoca assessed as growth inhibition after 18 to 22 hrs by broth microdilution method
# Format: functional
# Details: not given
# Method in brief: as §2
row,Compound,MIC
1,CCCCCC/C(C)=N/Nc1nc(-c2ccc(OC)cc2OC)cs1,> 256 mg/L
2,CCCC/C(CC)=N/Nc1nc(-c2ccc(OC)cc2OC)cs1,> 256 mg/L
3,CC/C(C)=N/Nc1nc(-c2ccc(Cl)cc2Cl)cs1,> 256 mg/L
4,CCCCCC/C(C)=N/Nc1nc(-c2ccc(Cl)cc2Cl)cs1,> 256 mg/L
5,COc1ccc(-c2csc(N/N=C3/C=CC(C)(C)CC3)n2)cc1,> 256 mg/L

# Test system: Enterococcus faecalis
# Assay: Antibacterial activity against […] assessed as growth inhibition after 18 to 22 hrs by broth microdilution method
# Format: functional
# Details: not given
# Method in brief: as §2
row,Compound,MIC
1,CCCCCC/C(C)=N/Nc1nc(-c2ccc(OC)cc2OC)cs1,> 256 mg/L
2,CCCC/C(CC)=N/Nc1nc(-c2ccc(OC)cc2OC)cs1,> 256 mg/L
3,CC/C(C)=N/Nc1nc(-c2ccc(Cl)cc2Cl)cs1,> 256 mg/L
4,CCCCCC/C(C)=N/Nc1nc(-c2ccc(Cl)cc2Cl)cs1,> 256 mg/L
5,COc1ccc(-c2csc(N/N=C3/C=CC(C)(C)CC3)n2)cc1,> 256 mg/L

# Test system: Streptococcus alpha-hemolyticus
# Assay: Antibacterial activity against Streptococcus alpha-hemolyticus assessed as growth inhibition after 18 to 22 hrs by broth microdilution method
# Details: not given
row,Compound,MIC
1,CCCCCC/C(C)=N/Nc1nc(-c2ccc(OC)cc2OC)cs1,> 256 mg/L
2,CCCC/C(CC)=N/Nc1nc(-c2ccc(OC)cc2OC)cs1,> 256 mg/L
3,CC/C(C)=N/Nc1nc(-c2ccc(Cl)cc2Cl)cs1,> 256 mg/L
4,CCCCCC/C(C)=N/Nc1nc(-c2ccc(Cl)cc2Cl)cs1,> 256 mg/L
5,COc1ccc(-c2csc(N/N=C3/C=CC(C)(C)CC3)n2)cc1,> 256 mg/L

# Test system: Staphylococcus warneri
# Assay: Antibacterial activity against Staphylococcus warneri assessed as growth inhibition after 18 to 22 hrs by broth microdilution method
# Format: functional
# Details: not given
# Method in brief: as §2
row,Compound,MIC
1,CCCCCC/C(C)=N/Nc1nc(-c2ccc(OC)cc2OC)cs1,> 256 mg/L
2,CCCC/C(CC)=N/Nc1nc(-c2ccc(OC)cc2OC)cs1,> 256 mg/L
3,CC/C(C)=N/Nc1nc(-c2ccc(Cl)cc2Cl)cs1,> 256 mg/L
4,CCCCCC/C(C)=N/Nc1nc(-c2ccc(Cl)cc2Cl)cs1,> 256 mg/L
5,COc1ccc(-c2csc(N/N=C3/C=CC(C)(C)CC3)n2)cc1,> 256 mg/L
